# Published values collected from several papers.
# Target: Serine/threonine-protein kinase N1 (PKN1, Homo sapiens, UniProt Q16512)
Structure (SMILES),effect on,method,concentration,remaining binding
N[C@H]1CCN(c2nccc(-c3cnn4ncccc34)n2)C1,binding,,1 µM,86%
COc1cnc(Nc2cccc(S(N)(=O)=O)c2)nc1N1CCN(c2ccccc2)C(=O)C1,binding,competition with immobilised ligand,1 µM,98%
Cc1cnc(Nc2ccc(C(=O)N3CCC(N4CCCC4)CC3)cc2)nc1-c1cc2ccccc2s1,binding,competition with immobilised ligand,1 µM,1.2%
CN(CCCC(F)(F)F)c1nccc(-c2cnn3ncccc23)n1,binding,,1 µM,100%
O=C(c1ccc(Nc2ncc(Cl)c(-c3ccc(Cl)s3)n2)cc1)N1CCC(N2CCCC2)CC1,binding,competition with immobilised ligand,1 µM,25%
c1cnn2ncc(-c3ccnc(N4CCC45COC5)n3)c2c1,binding,,1 µM,87%
O=C(c1ccc(Nc2nccc(-c3cc4ccccc4s3)n2)cc1)N1CCC(N2CCCC2)CC1,binding,competition with immobilised ligand,1 µM,12%
Cc1nc(N2CC[C@@H](O)C2)ncc1-c1cc(C(F)(F)F)cc2[nH]ncc12,binding,competition with immobilised ligand,1 µM,100%
F[C@@H]1CCN(c2nccc(-c3cnn4ncccc34)n2)C1,binding,,1 µM,100%
Nc1ncc2c(n1)-c1c([nH]c3ccc(C#CC4CC4)cc13)CCCC2,binding,competition with immobilised ligand,1 µM,78%
CC1=C(C#N)C(c2ccc3c(c2)c(NC(=O)c2ccccc2C)nn3C)C(C#N)=C(C)N1,cell-free assay,competition with immobilised ligand,1 µM,78%
CN(C)c1nccc(-c2cnn3ncccc23)n1,binding,,1 µM,98%
O=C(NS(=O)(=O)c1ccc(NCC2CCOCC2)c([N+](=O)[O-])c1)c1ccc(N2CCN(Cc3ccc(C(F)(F)F)cc3-c3ccc(Cl)cc3)CC2)cc1Oc1cnc2[nH]ccc2c1,cell-free assay,competition with immobilised ligand,1 µM,100%
C[C@@H](c1ccc(-n2cnc3c(N)ncnc32)cc1)N1CCc2nn(C)c(Cc3ccccc3)c2C1=O,binding,competition with immobilised ligand,0.1 µM,98%
C[C@H](c1ccc(F)cc1)N(Cc1cccc(C(=O)O)c1)C(=O)c1cnc2ccccc2c1,cell-free assay,competition with immobilised ligand,1 µM,100%
c1cncc(-c2cccc(Nc3nccc(NC4CCCCC4)n3)c2)c1,binding,competition with immobilised ligand,10 µM,64%
O=C(Nc1cnc(Oc2ccc(F)cc2)nc1)N1CCc2ncccc2[C@@H]1c1ccc(F)cc1,cell-free assay,competition with immobilised ligand,1 µM,95%
CN(C)c1ncc(F)c(-c2cnn3ncccc23)n1,binding,,1 µM,100%
Cc1cc(C)c(-n2ccn3nc(-c4cccnc4)cc23)cc1NC(=O)c1cc(C#N)cc(S(F)(F)(F)(F)F)c1,cell-free assay,competition with immobilised ligand,0.1 µM,96.7%
O=C(NCC1CCOCC1)c1n[nH]cc1NC(=O)c1c(F)cccc1F,binding,competition with immobilised ligand,1 µM,100%
CC1CCCN1c1nccc(-c2cnn3ncccc23)n1 (stereo not shown),binding,,1 µM,100%
O=C1CCc2cc(Nc3cc(OC4CCOCC4)c([N+](=O)[O-])cc3Cl)ccc2N1,cell-free assay,competition with immobilised ligand,1 µM,100%
